Read-outs that look alike come from different tables or passages of the source. One block for each molecule: values may come before it.
What was measured:
TNAP [1] = biological target: T1, TNAP (Homo sapiens, UniProt P05186); conditions: ref Fishman and Sie, 1971; Van Belle, 1976; Farley et al., 1980; cited from earlier work
T1 sequence (P05186 18-501 limits assumed): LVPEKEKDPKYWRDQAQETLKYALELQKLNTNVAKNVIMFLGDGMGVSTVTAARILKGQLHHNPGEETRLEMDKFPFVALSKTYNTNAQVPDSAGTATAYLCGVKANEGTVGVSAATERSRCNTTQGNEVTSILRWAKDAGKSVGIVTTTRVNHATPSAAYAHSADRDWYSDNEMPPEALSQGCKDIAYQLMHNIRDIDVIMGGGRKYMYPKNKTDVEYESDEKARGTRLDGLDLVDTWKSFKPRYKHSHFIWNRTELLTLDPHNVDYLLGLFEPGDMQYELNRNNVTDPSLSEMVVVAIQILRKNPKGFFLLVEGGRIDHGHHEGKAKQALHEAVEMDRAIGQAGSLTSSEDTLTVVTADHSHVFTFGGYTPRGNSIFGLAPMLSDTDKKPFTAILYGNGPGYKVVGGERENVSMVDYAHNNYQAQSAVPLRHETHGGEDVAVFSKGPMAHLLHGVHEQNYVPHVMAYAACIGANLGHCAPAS

TNAP [2] = biological target: T1, TNAP; test: Luminescent TNAP assay with CDP-star substrate; format: biochemical
TNAP [3] = biological target: T1, TNAP; format: biochemical; conditions: for MOI vs CDP*: mode of inhibition with respect to CDP-star (UC uncompetitive, C competitive); for MOI vs DEA: mode of inhibition with respect to DEA (C competitive, NC non-competitive)
IAP = biological target: T2, IAP (Homo sapiens, UniProt P09923); test: Luminescent IAP selectivity assay; format: biochemical; conditions: read-out: SDCCG panel IC50 IAP, […] CDP-star
T2 sequence (P09923 20-503 limits assumed): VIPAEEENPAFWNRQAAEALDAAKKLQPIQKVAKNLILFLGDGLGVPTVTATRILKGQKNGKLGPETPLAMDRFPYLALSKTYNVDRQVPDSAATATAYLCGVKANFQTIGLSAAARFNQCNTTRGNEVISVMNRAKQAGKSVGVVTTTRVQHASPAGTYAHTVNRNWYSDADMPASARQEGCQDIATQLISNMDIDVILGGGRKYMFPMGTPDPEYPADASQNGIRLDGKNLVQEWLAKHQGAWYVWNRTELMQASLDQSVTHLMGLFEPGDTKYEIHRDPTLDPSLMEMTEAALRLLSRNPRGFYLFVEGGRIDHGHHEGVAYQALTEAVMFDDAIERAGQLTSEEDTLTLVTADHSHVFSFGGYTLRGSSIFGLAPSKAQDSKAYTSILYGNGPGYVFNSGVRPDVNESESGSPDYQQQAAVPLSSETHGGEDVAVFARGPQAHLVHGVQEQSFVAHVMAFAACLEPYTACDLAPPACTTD

PLAP = PLAP (Homo sapiens, UniProt P05187); test: Luminescent PLAP selectivity assay; format: biochemical; conditions: read-out: SDCCG panel IC50 PLAP, 85 µM CDP-star
Sequence of PLAP (P05187 23-506 limits assumed): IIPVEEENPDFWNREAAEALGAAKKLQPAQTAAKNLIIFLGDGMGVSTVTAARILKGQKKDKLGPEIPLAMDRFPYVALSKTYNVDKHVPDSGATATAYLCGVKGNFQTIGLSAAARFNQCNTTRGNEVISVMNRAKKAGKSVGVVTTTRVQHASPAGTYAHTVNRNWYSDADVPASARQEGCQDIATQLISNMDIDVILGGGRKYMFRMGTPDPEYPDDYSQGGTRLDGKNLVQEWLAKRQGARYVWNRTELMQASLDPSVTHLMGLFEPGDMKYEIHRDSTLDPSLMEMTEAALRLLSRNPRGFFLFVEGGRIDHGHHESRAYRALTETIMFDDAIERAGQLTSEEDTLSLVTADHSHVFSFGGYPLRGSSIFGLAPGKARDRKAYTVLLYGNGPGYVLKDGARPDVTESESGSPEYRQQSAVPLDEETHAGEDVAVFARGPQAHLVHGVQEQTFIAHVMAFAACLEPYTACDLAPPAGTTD
Outline: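 Run as an analogue of the luminescent TNAP assay: CDP-star held at the PLAP Km. The TNAP version used 100 mM DEA-HCl pH 9.8, 1 mM MgCl2 and 20 uM ZnCl2, with luminescence read after 30 min at room temperature. Percent inhibition was computed against negative and positive control wells. Dose-response data were fitted to the Hill equation for IC50, excluding nephelometrically precipitating concentrations.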

TNAP [4] = biological target: T1, TNAP; test: Colorimetric TNAP assay, pNPP substrate, absorbance at 405 nm; format: biochemical; conditions: colorimetric assays, 1 M DEA, compared with luminescent assay
[5] = read-out: IC50 SAR-Lumi, dry powder compounds, 100 mM DEA
[6] = read-out: SDCCG panel IC50 TNAP

SMILES: NC(N)=NCCCC[C@H](N)C(=O)O [L-homoarginine]
- Mode of inhibition of TNAP by known inhibitors (TNAP [1]): inhibited uncompetitively

SMILES: O=C(O)c1cc(-c2ccccc2Cl)n[nH]1 [MLS-0005718]
- IC50 (TNAP [2]; [5]): 0.743 µM
- IC50 (TNAP [2]; [6]): 0.743 µM
- MOI vs CDP* (TNAP [3]): competitive with CDP-star
- MOI vs DEA (TNAP [3]): competitive mechanism
- IC50 (IAP): 43.5 µM
- IC50 (PLAP): > 100 µM

SMILES: COc1ccc(C)cc1S(=O)(=O)Nc1cccnc1 [MLS-0010847]
- IC50 (TNAP [2]; [5]): 0.926 µM
- IC50 (TNAP [2]; [6]): 0.926 µM
- IC50 (IAP): > 100 µM
- IC50 (PLAP): > 100 µM

- IC50 (PLAP): > 100 µM
SMILES: COc1ccc(OC)c(S(=O)(=O)Nc2cnc3ccccc3c2)c1 [MLS-0038949]

SMILES: O=c1cc(-c2cccc3ccccc23)[nH][nH]1 [MLS-0039961]
- IC50 (TNAP [2]; [5]): 4.62 µM
- MOI vs CDP* (TNAP [3]): competitive with CDP-star
- MOI vs DEA (TNAP [3]): non-competitive
- IC50 (IAP): > 100 µM
- IC50 (PLAP): > 100 µM

SMILES: COc1ccc(OC)c(S(=O)(=O)Nc2ccc(O)c(Sc3ncn[nH]3)c2)c1 [MLS-0043574]
- Activity in the colorimetric assay (TNAP [4]): inactive

SMILES: O=C1C2CC=CCC2C(=O)N1c1n[nH]c(Cc2ccccc2)n1 (stereo not shown) [MLS-0067142]
- IC50 (TNAP [2]; [5]): 0.186 µM
- IC50 (TNAP [2]; [6]): 0.186 µM
- MOI vs CDP* (TNAP [3]): competitive with CDP-star
- MOI vs DEA (TNAP [3]): competitive mechanism
- IC50 (IAP): 0.539 µM
- IC50 (PLAP): 3.14 µM

SMILES: c1ccc([C@H]2CN3CCSC3=N2)cc1 [levamisole]
- Mode of inhibition of TNAP by known inhibitors (TNAP [1]): inhibited uncompetitively
